Source: PubChem (several laboratories)
An excerpt weighted towards active compounds, which were near 1.9% of everything screened.
Rin1 Abl inh – human Rin1-Abl interaction inhibition; inhibition, % at 7.35 µM; P00519+Q13671; AID 588664; 360,000 tested, 0.4% active; TR-FRET Rin1/Abl binding, biochemical; in the data active = inhibition above about 5%, passing the limit was not always enough
ABHD5-PLIN5 inh – blocks binding of human ABHD5 to perilipin-5; 360,000 tested, 0.78% active; AID 602281; Q00G26+Q8WTS1; inhibition, % at 4 µM; Split G. princeps luciferase complementation, luminescence, 4 h;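 active = inhibition above the mean inhibition across every tested compound plus 3 SD, cut at about 22% in these data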
NadD block – NadD (S. aureus) enzyme inhibition. purified NadD enzyme, colorimetric absorbance read-out. inhibition, % at 20 µM. 360,000 tested, 0.78% active; in the data active = inhibition above about 26%
Xi reactivation – X-chromosome reactivation activator. XiGFP mouse fibroblasts, % GFP-positive cells imaging, 3 d; cells co-treated with 5-aza-dC sensitizer; scaled so ellipticine positive control = 100%. activation, % at 7.58 µM. 360,000 tested, 0.055% active. AID 743238;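 active = mean normalized replicate activation at least 10% and every replicate at or above 10%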
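System: 68-5-11 XiGFP fibroblast line | Buffer or medium: DMEM containing 5-aza-dC | Compound: Single point | Times: Compounds 3 days, fix/stain 15 min at room temperature | Benchmarks: Positive control ellipticine, 6 µM final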
Rpn11 block – inhibitors of human proteasome Rpn11; O00487; human 26S proteasome, Ub4-pepOG fluorescence polarization; 20S core pre-blocked with epoxomicin; inhibition, % at 20 µM; 360,000 tested, 0.59% active;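 active = inhibition at 20 µM, scaled to each plate's controls, above about 33%, limit read from the data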
Rpn11 confirm – Rpn11 inhibition confirmation, single concentration; shares compounds with Rpn11 block; purified human 26S proteasome, Ub4-pepOG fluorescence polarization; proteasome pretreated with epoxomicin; inhibition, % at 20 µM; 1,900 tested, 29% active; AID 602318
MMP-2 counter – MMP-2 (human) inhibition counter-screen; inhibition, % at 20 µM; 1,900 tested, 4% active; recombinant MMP-2, FRET peptide cleavage fluorescence; shares compounds with Rpn11 block;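 note: human MMP-2 activated beforehand with APMA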
Target sequence (P08253 whole entry, looked up): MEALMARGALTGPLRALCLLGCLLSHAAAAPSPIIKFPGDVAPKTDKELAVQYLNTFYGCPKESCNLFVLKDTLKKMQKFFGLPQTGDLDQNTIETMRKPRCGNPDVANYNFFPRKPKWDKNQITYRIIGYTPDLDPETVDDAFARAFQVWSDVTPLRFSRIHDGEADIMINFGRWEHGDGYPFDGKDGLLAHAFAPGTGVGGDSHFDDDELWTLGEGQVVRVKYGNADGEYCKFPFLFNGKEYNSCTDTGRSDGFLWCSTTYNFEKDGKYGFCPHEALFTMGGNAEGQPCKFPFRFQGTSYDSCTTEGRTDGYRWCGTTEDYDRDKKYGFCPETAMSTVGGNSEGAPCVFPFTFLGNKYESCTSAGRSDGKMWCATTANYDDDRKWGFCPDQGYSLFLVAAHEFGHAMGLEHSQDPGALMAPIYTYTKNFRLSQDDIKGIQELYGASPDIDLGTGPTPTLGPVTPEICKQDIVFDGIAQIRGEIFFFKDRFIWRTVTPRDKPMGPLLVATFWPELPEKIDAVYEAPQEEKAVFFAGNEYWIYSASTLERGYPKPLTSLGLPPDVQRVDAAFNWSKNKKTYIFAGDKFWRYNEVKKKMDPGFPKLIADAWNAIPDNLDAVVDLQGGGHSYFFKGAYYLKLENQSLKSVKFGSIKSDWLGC
Thrombin FP – counter-screen for RPN11 inhibitors: inhibition of bovine thrombin; shares compounds with Rpn11 block; bovine thrombin cleavage of Ub4-pepOG, fluorescence polarization; inhibition, % at 20 µM; 1,900 tested, 13% active; AID 602333;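 active = mean inhibition at least 40% at 20 µM, or signal 3 deviations below plate average, so some actives read negative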
Of the large screens only hits and unclear results are named; the others gave an inactive call (follow-up assays come after a bar, where shown). Cut-off read from the data, not from the text of the source, unless noted: active = inhibition above about 40%; inactive = the rest.

COc1ccc(Cc2c(-c3ccc(C)cc3)nc3ccc(Cl)cn23)c(C)c1	Rpn11 block 44 | Rpn11 confirm 52 | MMP-2 counter inactive | Thrombin FP inactive
C[C@H](CO)N1C[C@H](C)[C@@H](CN(C)Cc2ccc(F)cc2)OCc2ccccc2-c2c(n(C)c3ccccc23)C1=O	none (no result: Rin1 Abl inh, ABHD5-PLIN5 inh, NadD block, Rpn11 block)
CC=Cc1ccc2n(c1=O)C[C@@H]1[C@@H](CO)[C@H](C(=O)NCC3CCCCC3)N(C(=O)CC)[C@H]21 (mixture of isomers)	none (no result: Rin1 Abl inh, ABHD5-PLIN5 inh, NadD block, Rpn11 block)
O=C(O)CSc1ncnc2scc(-c3ccc(Br)cc3)c12	Rpn11 block 51 (no result: Xi reactivation) | Rpn11 confirm inactive | MMP-2 counter inactive | Thrombin FP inactive
COc1ccc(N=C2NC(=O)/C(=C/C=C/c3ccccc3)S2)cc1	none
CN(C)C1CCN(Cc2cc(COCc3ccccc3)c3cccnc3c2O)C1 (stereo not drawn)	none (no result: Xi reactivation)
FC(F)(F)C(F)(F)C(F)(F)c1nnc2ccc(N3CCOCC3)nn12	Rpn11 block 92 (no result: Xi reactivation) | Rpn11 confirm inactive | MMP-2 counter inactive | Thrombin FP inactive
O=C(COC(=O)CCN1C(=O)/C(=C\C=C\c2ccccc2)SC1=S)Nc1ccc(Br)cc1	Rpn11 block 59 | Rpn11 confirm inactive | MMP-2 counter inactive | Thrombin FP inactive
COc1ccc(S(=O)(=O)N2CCN(C(=O)C3COc4ccccc4O3)CC2)cc1 (stereo not drawn)	Rpn11 block 86 | Rpn11 confirm 65 | MMP-2 counter inactive | Thrombin FP 58
CC1CCN(c2ccc3c(c2)S(=O)(=O)c2cccc(C(=O)NC4CCCCC4)c2C3=O)CC1	Rpn11 block 88 | Rpn11 confirm 44 | MMP-2 counter inactive | Thrombin FP inactive
CCN(CC)S(=O)(=O)c1cc(C)ccc1SC	Rpn11 block 28 | Rpn11 confirm inactive | MMP-2 counter inactive | Thrombin FP inactive
COc1ccc(CN2C[C@@H](CO)O[C@@H](n3cnc4c(NC5CC5)ncnc43)C2)cc1	none
CC1=CN2C(=N)/C(=C/c3ccc(Sc4ccc(C)cc4)o3)C(=O)N=C2S1	Rpn11 block 48 | Rpn11 confirm inactive | MMP-2 counter inactive | Thrombin FP inactive
CCCN(CCC)CC(O)Cn1cc(/C=C/C(=O)c2ccccc2)c2ccccc21 (stereo not drawn)	Rpn11 block 39 | Rpn11 confirm inactive | MMP-2 counter inactive | Thrombin FP inactive
N#Cc1ccsc1NC(=O)CN1CCN(c2ccccc2)CC1	none
Cc1nn(C)cc1NC(=O)C[C@@H]1CC[C@H]2[C@H](COc3ccc(NC(=O)C4CCC4)cc3C(=O)N2C)O1	none (no result: Rin1 Abl inh, ABHD5-PLIN5 inh, NadD block, Rpn11 block)
C=CCNC(=O)c1cccc2c1C(=O)c1ccc(N3CCOCC3)cc1S2(=O)=O	Rpn11 block 49 | Rpn11 confirm inactive | MMP-2 counter inactive | Thrombin FP inactive
O=C(c1ccccc1)N1CC2(C1)[C@H](c1ccccc1)[C@@H](CO)N2Cc1cccnc1	none (no result: Rin1 Abl inh, ABHD5-PLIN5 inh, NadD block, Rpn11 block)
Cc1cc(C(F)(F)F)nc(SCCN2CCOCC2)c1C#N	Rpn11 block 44 | Rpn11 confirm 50 | MMP-2 counter inactive | Thrombin FP inactive
Cc1c(Cl)cccc1NC(=O)CCC(=O)NNC(=O)c1ccco1	none (no result: Xi reactivation)
O=C(Nc1ccc2c(c1)[C@@H]1C[C@H](CC(=O)N3CCCCC3)O[C@@H](CO)[C@@H]1O2)C1CCC1	none (no result: Rin1 Abl inh, ABHD5-PLIN5 inh, NadD block, Rpn11 block)
CCCn1c(SCc2nc3sc(C)c(C)c3c(=O)[nH]2)nc2ccccc2c1=O	Rpn11 block 41 (no result: Xi reactivation) | Rpn11 confirm inactive | MMP-2 counter inactive | Thrombin FP inactive
CCOC(=O)N1CCN(C(=O)c2nc3ccccc3s2)CC1	Rpn11 block 111 (no result: Xi reactivation) | Rpn11 confirm inactive | MMP-2 counter inactive | Thrombin FP inactive
O=C(COC(=O)c1ccccc1NC(=O)c1ccccc1)c1cccc([N+](=O)[O-])c1	none
COc1ccc2c3c(n(C)c2c1)[C@H](CO)N(C(=O)C1CC1)CC31CCN(C(=O)c2ccncc2)CC1	none (no result: Rin1 Abl inh, ABHD5-PLIN5 inh, NadD block, Rpn11 block)
N=c1c(C(=O)NC2CCCCC2)cc2c(=O)n3ccccc3nc2n1Cc1ccc(F)cc1	Rpn11 block 51 | Rpn11 confirm inactive | MMP-2 counter inactive | Thrombin FP inactive
N#Cc1ccc(NC(=O)Cn2c3[n+](c4ccc(C(F)(F)F)cc42)CCCCC3)cc1	none
CCC(=O)Nc1ccc2c(c1)OC[C@@H](C)N(Cc1nccs1)C[C@@H](C)[C@H](OC)CN(C)C2=O	none (no result: Rin1 Abl inh, ABHD5-PLIN5 inh, NadD block, Rpn11 block)
C[C@@H]1CCCCO[C@@H](CN(C)C(=O)Nc2ccccc2)[C@@H](C)CN([C@@H](C)CO)C(=O)c2cc(NS(=O)(=O)c3ccc(F)cc3)ccc2O1	none (no result: Rin1 Abl inh, ABHD5-PLIN5 inh, NadD block, Rpn11 block)
COc1ccc(CCNC(=O)CS(=O)Cc2nc(-c3cccs3)oc2C)cc1OC (stereo not drawn)	Rpn11 block 120 (no result: Xi reactivation) | Rpn11 confirm inactive | MMP-2 counter inactive | Thrombin FP inactive
O=C(Nc1ccc(S(=O)(=O)N2CCCC2)cc1)C1CCN(S(=O)(=O)c2ccc(F)cc2)CC1	none
O=C(NNc1ncnc2ccccc12)c1cccc(Cl)c1	Rpn11 block 74 | Rpn11 confirm 77 | MMP-2 counter inactive | Thrombin FP inactive
C[C@H](CO)N1C[C@H](C)[C@@H](CN(C)C(=O)Nc2cccc(F)c2)Oc2ncc(C3=CCCCC3)cc2C1=O	none (no result: Rin1 Abl inh, ABHD5-PLIN5 inh, NadD block, Rpn11 block)
O=C(Nc1ccccc1F)N1C[C@@H]2[C@H](c3ccccc31)[C@@H](CO)N2C(=O)Cc1ccccc1	none (no result: Rin1 Abl inh, ABHD5-PLIN5 inh, NadD block, Rpn11 block)
CCN1CCN(CCCNC(=O)c2ccc3c(Cl)c4c(nc3c2)CCCC4)CC1	none
C[C@H](CO)N1C[C@H](C)[C@H](CN(C)C(=O)Nc2ccccc2F)Oc2cc(-c3ccc(C(=O)N(C)C)cc3)ccc2S1(=O)=O	none (no result: Rin1 Abl inh, ABHD5-PLIN5 inh, NadD block, Rpn11 block)
Cc1ccc(-c2c(C#N)c(N)nc3c2CCCC3)o1	none
CC(C)NC(=O)N(C)C[C@H]1Oc2ccc(NS(C)(=O)=O)cc2CC(=O)N(C)C[C@H]1C	none (no result: Rin1 Abl inh, ABHD5-PLIN5 inh, NadD block, Rpn11 block)
COCC(=O)N(C)C[C@@H]1Oc2cc(C#CC3CCCC3)ccc2S(=O)(=O)N([C@H](C)CO)C[C@H]1C	none (no result: Rin1 Abl inh, ABHD5-PLIN5 inh, NadD block, Rpn11 block)
COC(=O)c1ccc(CSc2ncnc3c2sc2nc(N4CCOCC4)c4c(c23)CCCC4)o1	Rpn11 block 41 (no result: Xi reactivation) | Rpn11 confirm inactive | MMP-2 counter inactive | Thrombin FP inactive
COc1ccc(N=NC2=C(O)CC(C)(C)CC2=O)c(OC)c1	Rpn11 block 94 (no result: Xi reactivation) | Rpn11 confirm 88 | MMP-2 counter inactive | Thrombin FP 69
O=C(/C(=C(\[O-])c1ccccc1)[n+]1ccc2ccccc2c1)c1ccccc1	Rpn11 block 43 | Rpn11 confirm inactive | MMP-2 counter inactive | Thrombin FP inactive
N#Cc1c(C(F)(F)F)cc(-c2ccc(Cl)c(Cl)c2)nc1SCCN1CCOCC1	Rpn11 block 52 (no result: Xi reactivation) | Rpn11 confirm inactive | MMP-2 counter inactive | Thrombin FP inactive
